Here are results for 23 compounds from ChEMBL document CHEMBL3352761, “Synthesis, antitumor activity, and mechanism of action of benzo[b]chromeno[6,5-g][1,8]naphthyridin-7-one analogs of acronycine” (J Med Chem, 2014).

For assay [1], the system named is L1210. The assay can be described thus: Cytotoxicity against mouse L1210 cells after 48 hrs by MTT assay. The class given is functional, cell-based. The conditions noted are these: L1210, 48 h. A general note: Tetrazolium dyes change colour on reduction, which living cells bring about.
Assay [2] in a line: Cytotoxicity against human KB-3-1 cells after 96 hrs by MTT assay. It is filed as functional, cell-based. The conditions noted are these: KB 3-1, 96 h.
In assay [3] the test system is L1210. Description: Induction of cell cycle arrest in mouse L1210 cells assessed as accumulation at S phase at 5 uM incubated for 21 hrs by propidium iodide staining based flow cytometry (reference value: 32%). The class given is functional. (In flow cytometry, cells or beads pass a laser one at a time.)
The nature of assay [4]: Induction of 117-bp DNA (unknown origin) alkylation incubated for 5 mins to 24 hrs by gel shift assay. Put shortly: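 117-bp pBS plasmid fragment (EcoRI/PvuII cut), 32P-labelled at EcoRI end, gel-purified. Incubated with drug (rising concentrations up to 50 μM, or fixed 50 μM for kinetics) in 1 mM Na cacodylate pH 7.0, dark, room temperature. Covalent complex seen as shifted band on native 6% PAGE in TBE, phosphorimaging; T1/2 taken as time to half-maximal shift.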
Background: Mobility shift assays separate free from complexed probe on a gel.

Assay [5] in a line: Induction of 117-bp DNA (unknown origin) alkylation assessed as incubation time required to obtain half of maximum of covalent drug/DNA complex incubated for 5 mins to 24 hrs by gel shift assay. Put shortly: (§1)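 117-bp pBS EcoRI/PvuII fragment, 32P-end-labelled at EcoRI site, gel-purified; incubated with 50 μM drug in 1 mM Na cacodylate pH 7.0, dark, room temperature, 5 min to 24 h; 6% native polyacrylamide gel in TBE pH 8.3, ~5 h at 300 V; phosphorimaging of shifted band; T1/2 = time to half-maximal gel shift from quantification plots; nd if no maximum reached.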

Assay [6] deals with L1210. Description: Induction of cell cycle arrest in mouse L1210 cells assessed as accumulation at S phase at 10 uM incubated for 21 hrs by propidium iodide staining based flow cytometry (reference value: 32%). The class given is functional.
A short description of assay [7]: Induction of 117-bp DNA (unknown origin) alkylation assessed as incubation time required to obtain maximum of covalent drug/DNA complex incubated for 5 mins to 24 hrs by gel shift assay.
Assay [8] is described as follows: Induction of 117-bp DNA (unknown origin) alkylation at 50 uM incubated for 24 hrs by gel shift assay. The gist of the method:
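Labelled 117-bp DNA fragment incubated with drug at increasing concentrations up to 50 μM in 1 mM Na cacodylate pH 7.0, dark, room temperature, 2 or 24 h; native polyacrylamide electrophoresis; bound/free ratio quantified relative to a 50 μM reference alkylator control; scored strong, weak (no plateau by 24 h) or none.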

In the next assay the test system is MC-38. Description: Antitumor activity against mouse C38 cells xenografted in mouse assessed as inhibition of tumor growth at 4 mg/kg, iv administered on day 12 and 24. It is filed as functional.
The test system of assay [9] is L1210. The assay can be described thus: Induction of cell cycle arrest in mouse L1210 cells assessed as accumulation at S phase at 2.5 uM incubated for 21 hrs by propidium iodide staining based flow cytometry (reference value: 32%). It is filed as functional.
The nature of assay [10]: Induction of 117-bp DNA (unknown origin) alkylation assessed as incubation time required to obtain half of maximum of covalent drug/DNA complex at 50 uM incubated for 5 mins to 24 hrs by gel shift assay. Put shortly:
as §1

The source made the active and inactive calls. No cut-off for these calls is given here.

On to `COc1cc2c(c3c1c(=O)c1cc4ccccc4nc1n3C)[C@H]1OC(=O)O[C@H]1C(C)(C)O2` (racemic), for which the IC50 (as a rule, the concentration that gives 50% inhibition) with L1210 [1] is 120 nM; in [2] it was 41 nM. In addition, in the assay on L1210 [3], the Activity is 76%. Besides, the outcome in [4] was Active.

As for `COc1cc2c(c3c1c(=O)c1cc4ccccc4cc1n3C)C(OC(C)=O)C(OC(C)=O)C(C)(C)O2` (single isomer, unassigned; (-)), the T1/2 in [5] came to 0.333 h.

Turning to `COc1c2c(cc3c1c(=O)c1cc4ccccc4nc1n3C)OC(C)(C)C=C2`, the IC50 was determined as 24000 nM in the assay on L1210 [1] and 14000 nM in [2]. For the same compound, the outcome with L1210 [3] was inactive.

Consider `COc1c2c(cc3c1c(=O)c1cc4ccccc4nc1n3C)OC(C)(C)[C@@H](OC(C)=O)[C@H]2OC(C)=O` (racemic), for which the values for the IC50 (in the assay with L1210 [1]; in assay [2]) were 10300 nM and 8800 nM, respectively. In addition, in assay [4], the result was inactive.

Turning to `COc1ccc(/C=C/C(=O)O[C@@H]2c3c(cc(OC)c4c(=O)c5cc6ccccc6nc5n(C)c34)OC(C)(C)[C@@H]2OC(=O)/C=C/c2ccc(OC)cc2)cc1` (racemic), the IC50 in the assay with L1210 [1] amounted to 9600 nM; in assay [2] it was 370 nM. The Activity with L1210 [3] turned out to be 70%. Further, in [4], the result was Active.

As for `COc1cc2c(c3c1c(=O)c1cc4ccccc4nc1n3C)[C@@H](O)[C@@H](OC(=O)/C=C/c1ccccc1)C(C)(C)O2` (racemic), the IC50 is 110 nM with L1210 [1] and 30 nM in [2]. Moreover, the outcome in [4] was Active. In addition, the Activity in the assay on L1210 [6] is on record as 66%. Moreover, in assay [5], the T1/2 was found to be 0.75 h. For the same compound, the Tmax in [7] stood at 3 h.

`COc1cc2c(c3c1c(=O)c1cc4ccccc4nc1n3C)C(OC(C)=O)C(OC(C)=O)C(C)(C)O2` (racemic): the IC50 in the assay on L1210 [1] is 200 nM; in [2] it was 37 nM. Besides, the Activity with L1210 [3] was determined as 68%. Moreover, the result in assay [4] and in [8] was Active. For the same compound, the inhibition in vivo at 4 mg/kg with MC-38 (C38, 288 h, read-out: TGI) worked out at 95%.

For `COc1ccc(/C=C/C(=O)O[C@@H]2[C@H](O)c3c(cc(OC)c4c(=O)c5cc6ccccc6nc5n(C)c34)OC2(C)C)cc1` (racemic), the figures for the IC50 (with L1210 [1]; in assay [2]) were 290 nM and 23 nM, respectively. In addition, the Activity in the assay with L1210 [3] was 76%. The result in assay [4] was Active.

With `COc1cc2c(c3c1c(=O)c1ccccc1n3C)C=CC(C)(C)O2` [ACRONINE], in [2], 3700 nM corresponded to half-maximal inhibition (IC50).

For `COc1cc2c(c3c1c(=O)c1cc4ccccc4nc1n3C)[C@@H](OC(=O)/C=C/c1ccccc1)[C@@H](OC(=O)/C=C/c1ccccc1)C(C)(C)O2` (racemic), the IC50 with L1210 [1] is 5000 nM; in assay [2], 540 nM.

For the compound `COc1cc2c(c3c1c(=O)c1cc4ccccc4nc1n3C)[C@H](OC(C)=O)[C@H](OC(C)=O)C(C)(C)O2`, the IC50 came out at 210 nM with L1210 [1] and 35 nM in [2]. The outcome in assay [4] was Active. Also, the T1/2 in assay [5] stood at 1.5 h. Moreover, the Tmax in [7] amounted to 3 h. Further, in the assay with MC-38, the TGI entry was “Active”.

`COc1cc2c(c3c1c(=O)c1cc4ccccc4cc1n3C)[C@@H](OC(C)=O)[C@@H](OC(C)=O)C(C)(C)O2` (racemic): the IC50 in [2] was found to be 100 nM. For the same compound, the Activity in the assay on L1210 [3] was determined as 73%. In addition, the outcome in assay [4] was Active. Moreover, in assay [5], the T1/2 is 0.5 h. For the same compound, the Tmax in [7] stood at 2 h.

As to `COc1cc2c(c3c1c(=O)c1cc4ccccc4nc1n3C)[C@@H](OC(C)=O)[C@@H](OC(=O)/C=C/c1ccc(C(F)(F)F)cc1)C(C)(C)O2` (racemic), the IC50 in the assay on L1210 [1] stood at 3800 nM; in assay [2], 390 nM. For the same compound, the result in assay [4] was Active. The Activity in the assay with L1210 [9] is listed as 73%.

With `COc1cc2c(c3c1c(=O)c1cc4ccccc4nc1n3C)[C@@H](O)[C@@H](OC(=O)/C=C/c1ccc(C(F)(F)F)cc1)C(C)(C)O2` (racemic), the IC50 in the assay on L1210 [1] is 90 nM; in assay [2] it was 13 nM. The Activity in the assay with L1210 [3] was found to be 69%. The outcome in [4] was Active. The T1/2 in assay [5] and in assay [10] was 2 h each time. Also, the Tmax in assay [7] was found to be 8 h.

Turning to `COc1cc2c(c3c1c(=O)c1cc4ccccc4cc1n3C)C(OC(C)=O)C(OC(C)=O)C(C)(C)O2` (single isomer, unassigned; (+)), the T1/2 in assay [5] was determined as 0.333 h.

For the compound `COc1cc2c(c3c1c(=O)c1cc4ccccc4nc1n3C)[C@@H](OC(C)=O)[C@@H](OC(C)=O)C(C)(C)O2`, the IC50 with L1210 [1] worked out at 190 nM; in assay [2] it was 110 nM. Also, the result in [4] was Active. Moreover, the T1/2 in assay [5] came to 1 h. In addition, the Tmax in assay [7] was determined as 3 h. The TGI result with MC-38 is “inactive”.

For `COc1c2c(cc3c1c(=O)c1cc4ccccc4nc1n3C)OC(C)(C)[C@@H](O)[C@H]2O` (racemic), the IC50 in the assay with L1210 [1] came to 12500 nM; in [2], 7000 nM.

For the compound `COc1cc2c(c3c1c(=O)c1cc4ccccc4nc1n3C)C=CC(C)(C)O2`, the results for the half-inhibitory concentration (IC50) (in the assay on L1210 [1]; in assay [2]) were 11000 nM and 3700 nM, respectively. The outcome in the assay on L1210 [3] was inactive.

Regarding `COc1cc2c(c3c1c(=O)c1cc4ccccc4nc1n3C)[C@@H](O)[C@@H](O)C(C)(C)O2` (racemic), the IC50 in the assay with L1210 [1] was 5100 nM.

As to `COc1ccc(/C=C/C(=O)O[C@@H]2[C@H](OC(C)=O)c3c(cc(OC)c4c(=O)c5cc6ccccc6nc5n(C)c34)OC2(C)C)cc1` (racemic), the IC50 in the assay with L1210 [1] came out at 2900 nM; in assay [2], 470 nM. Further, the Activity in the assay with L1210 [3] came out at 70%. Moreover, the outcome in [4] was inactive.

For the compound `COc1c2c(cc3c1c(=O)c1cc4ccccc4nc1n3C)OC(C)(C)[C@H]1OC(=O)O[C@@H]21` (racemic), the values for the IC50 (with L1210 [1]; in assay [2]) were 20000 nM and 12000 nM, respectively. Moreover, the Activity in the assay on L1210 [3] is recorded as 68%. Further, in [4], the outcome was Active.

Consider `COc1cc2c(c3c1c(=O)c1cc4ccccc4nc1n3C)[C@@H](OC(=O)/C=C/c1ccc(C(F)(F)F)cc1)[C@@H](OC(=O)/C=C/c1ccc(C(F)(F)F)cc1)C(C)(C)O2` (racemic), for which the IC50 with L1210 [1] was found to be 9100 nM; in [2], 420 nM. The outcome in [4] was Active. Besides, in the assay on L1210 [6], the Activity amounted to 60%.

With `COc1cc2c(c3c1c(=O)c1cc4ccccc4nc1n3C)[C@@H](OC(C)=O)[C@@H](OC(=O)/C=C/c1ccccc1)C(C)(C)O2` (racemic), the IC50 in the assay on L1210 [1] was found to be 2100 nM; in assay [2], 320 nM. In addition, the Activity in the assay on L1210 [3] is reported as 73%. Also, the outcome in assay [4] was Active.
